Assay results from ChEMBL document CHEMBL3526048, “In vitro metabolism of rivoglitazone, a novel peroxisome proliferator-activated receptor γ agonist, in rat, monkey, and human liver microsomes and freshly isolated hepatocytes” (Drug Metab Dispos, 2011).

Experiments:
[1] = biological target: T1, UDP-glucuronosyltransferase 2B7 (Homo sapiens, UniProt P16662); assay: Activity of human UGT2B7 expressed in microsomes isolated from baculovirus infected insect cell assessed as enzyme-mediated compound formation treated with [14C]-rivoglitazone at 20 uM after 4 hrs by radio-HPLC/LC-MS/MS analysis in presence of UDPGA, UDPGA/SAM
T1 sequence (P16662 whole entry): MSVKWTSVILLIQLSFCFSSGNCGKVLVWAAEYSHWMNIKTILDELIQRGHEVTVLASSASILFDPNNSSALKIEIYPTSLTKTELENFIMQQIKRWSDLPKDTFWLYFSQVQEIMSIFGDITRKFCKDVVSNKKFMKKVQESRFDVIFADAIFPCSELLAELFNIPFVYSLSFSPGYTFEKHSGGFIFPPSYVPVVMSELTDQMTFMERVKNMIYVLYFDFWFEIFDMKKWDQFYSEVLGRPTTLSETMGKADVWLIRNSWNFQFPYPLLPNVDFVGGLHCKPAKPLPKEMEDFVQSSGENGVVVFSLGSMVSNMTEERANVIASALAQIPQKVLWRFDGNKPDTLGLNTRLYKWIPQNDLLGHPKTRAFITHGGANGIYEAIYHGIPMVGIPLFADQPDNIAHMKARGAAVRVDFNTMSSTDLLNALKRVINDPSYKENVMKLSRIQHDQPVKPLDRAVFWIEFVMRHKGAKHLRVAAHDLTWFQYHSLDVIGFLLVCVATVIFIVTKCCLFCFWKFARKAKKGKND

[2] = biological target: T2, Cytochrome P450 3A5 (Homo sapiens, UniProt P20815); assay: Activity of human CYP3A5 expressed in microsomes isolated from baculovirus infected insect cell assessed as enzyme-mediated compound formation treated with [14C]-rivoglitazone at 20 uM after 2 hrs by radio-HPLC/LC-MS/MS analysis in presence of NADPH-generating system; assay type: ADME
T2 sequence (P20815 whole entry): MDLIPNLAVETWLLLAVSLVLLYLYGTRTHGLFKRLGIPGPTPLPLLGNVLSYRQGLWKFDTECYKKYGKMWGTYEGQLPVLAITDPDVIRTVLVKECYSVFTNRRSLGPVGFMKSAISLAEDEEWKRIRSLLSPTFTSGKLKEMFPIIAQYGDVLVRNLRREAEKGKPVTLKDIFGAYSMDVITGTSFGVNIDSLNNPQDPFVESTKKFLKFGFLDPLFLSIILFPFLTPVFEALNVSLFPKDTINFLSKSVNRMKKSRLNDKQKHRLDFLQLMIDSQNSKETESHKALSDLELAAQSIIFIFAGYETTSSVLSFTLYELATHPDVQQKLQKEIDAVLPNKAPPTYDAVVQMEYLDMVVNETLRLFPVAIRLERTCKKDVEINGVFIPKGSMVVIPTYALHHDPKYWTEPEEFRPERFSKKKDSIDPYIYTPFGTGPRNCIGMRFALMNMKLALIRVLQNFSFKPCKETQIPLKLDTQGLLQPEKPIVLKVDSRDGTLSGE
Summary of the method: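 cDNA-expressed human CYP3A5 in baculovirus-insect-cell microsomes (1 mg/ml protein) was incubated with [¹⁴C]rivoglitazone (20 μM) in 50 mM potassium phosphate (pH 7.4) or 100 mM Tris-HCl (pH 7.5). NADPH-generating system: 2 mM NADP⁺, 20 mM glucose 6-phosphate, 2 units/ml G6PDH, 10 mM MgCl₂. Incubation ran 2 h at 37°C with shaking; insect-cell control supersomes served as control. Acetonitrile stop, supernatant concentrated, then radio-HPLC, LC-MS and LC-MS/MS.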

[3] = test system: Liver microsome; assay: Drug metabolism in Sprague-Dawley rat liver microsomes assessed as formation of 3-(4-((6-methoxy-1-methyl-1H-benzo[d]imidazol-2-yl)methoxy)phenyl)-2-(methylthio)propanoic acid at 20 uM after 2 to 4 hrs by radio-HPLC/LC-MS/MS analysis in presence of NADPH-generating system/SAM and UDPGA/SAM; assay type: ADME
[4] = biological target: T2, Cytochrome P450 3A5; assay: Activity of human CYP3A5 expressed in microsomes isolated from baculovirus infected insect cell assessed as enzyme-mediated 2-amino-3-((1-carboxy-2-(4-((6-methoxy-1-methyl-1H-benzo[d]imidazol-2-yl)methoxy)phenyl)ethyl)disulfanyl)propanoic acid formation at 20 uM after 2 hrs by radio-HPLC/LC-MS/MS analysis; assay type: ADME
Summary of the method: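 Baculovirus-insect-cell microsomes expressing the human CYP (1 mg/ml protein) were incubated with [14C]rivoglitazone (20 μM) in 50 mM potassium phosphate (pH 7.4) or 100 mM Tris-HCl (pH 7.5) with an NADPH-generating system (2 mM NADP+, 20 mM glucose 6-phosphate, 2 units/ml G6PDH, 10 mM MgCl2) for 2 h at 37°C. Insect-cell control supersomes served as the control. Reactions were stopped with acetonitrile, and the concentrated supernatants were analysed by radio-HPLC, LC-MS and LC-MS/MS.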

[5] = biological target: T3, UDP-glucuronosyltransferase 1A9 (Homo sapiens, UniProt O60656); assay: (§1) Activity of human UGT1A9 expressed in microsomes isolated from baculovirus infected insect cell assessed as enzyme-mediated (2S,3S,4S,5R,6R)-3,4,5-trihydroxy-6-(5-(4-((6-methoxy-1-methyl-1H-benzo[d]imidazol-2-yl)methoxy)benzyl)-2,4-dioxothiazolidin-3-yl)tetrahydro-2H-pyran-2-carboxylic acid formation at 20 uM after 4 hrs by radio-HPLC/LC-MS/MS analysis in presence of UDPGA; assay type: ADME
T3 sequence (O60656 whole entry): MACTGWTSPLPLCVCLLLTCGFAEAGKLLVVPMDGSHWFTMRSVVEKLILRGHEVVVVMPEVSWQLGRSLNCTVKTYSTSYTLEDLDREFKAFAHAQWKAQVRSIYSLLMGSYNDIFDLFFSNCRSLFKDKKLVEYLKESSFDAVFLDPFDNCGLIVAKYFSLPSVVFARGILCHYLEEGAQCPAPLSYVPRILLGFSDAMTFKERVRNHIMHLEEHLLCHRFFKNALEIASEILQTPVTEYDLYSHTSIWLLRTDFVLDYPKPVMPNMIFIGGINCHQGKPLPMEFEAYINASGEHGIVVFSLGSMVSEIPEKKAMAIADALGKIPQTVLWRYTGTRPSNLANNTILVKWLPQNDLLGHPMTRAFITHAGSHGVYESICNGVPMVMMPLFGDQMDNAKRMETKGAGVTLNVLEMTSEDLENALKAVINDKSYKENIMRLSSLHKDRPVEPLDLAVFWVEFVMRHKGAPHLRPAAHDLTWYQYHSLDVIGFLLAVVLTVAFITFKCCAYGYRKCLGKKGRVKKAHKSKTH

[6] = Drug metabolism in po dosed monkey bile assessed as formation of 5-(4-((6-methoxy-1H-benzo[d]imidazol-2-yl)methoxy)benzyl)thiazolidine-2,4-dione; assay type: ADME, organism-based, Macaca mulatta; conditions: rhesus monkey, in vivo
[7] = Drug metabolism in rat hepatocytes assessed as formation of (2S,3S,4S,5R,6R)-3,4,5-trihydroxy-6-(5-(4-((6-methoxy-1-methyl-1H-benzo[d]imidazol-2-yl)methoxy)benzyl)-2,4-dioxothiazolidin-3-yl)tetrahydro-2H-pyran-2-carboxylic acid at 30 uM after 3 hrs by radio-HPLC/LC-MS/MS analysis; assay type: ADME, cell-based, Hepatocyte
[8] = biological target: Cytochrome P450 2D6 (Homo sapiens, UniProt P10635); assay: as §1, with “human CYP2D6” for “human UGT1A9”, “after 2” for “after 4”, “UDPGA and UDPGA/SAM” for “UDPGA”; assay type: ADME
Cytochrome P450 2D6, sequence (P10635 whole entry): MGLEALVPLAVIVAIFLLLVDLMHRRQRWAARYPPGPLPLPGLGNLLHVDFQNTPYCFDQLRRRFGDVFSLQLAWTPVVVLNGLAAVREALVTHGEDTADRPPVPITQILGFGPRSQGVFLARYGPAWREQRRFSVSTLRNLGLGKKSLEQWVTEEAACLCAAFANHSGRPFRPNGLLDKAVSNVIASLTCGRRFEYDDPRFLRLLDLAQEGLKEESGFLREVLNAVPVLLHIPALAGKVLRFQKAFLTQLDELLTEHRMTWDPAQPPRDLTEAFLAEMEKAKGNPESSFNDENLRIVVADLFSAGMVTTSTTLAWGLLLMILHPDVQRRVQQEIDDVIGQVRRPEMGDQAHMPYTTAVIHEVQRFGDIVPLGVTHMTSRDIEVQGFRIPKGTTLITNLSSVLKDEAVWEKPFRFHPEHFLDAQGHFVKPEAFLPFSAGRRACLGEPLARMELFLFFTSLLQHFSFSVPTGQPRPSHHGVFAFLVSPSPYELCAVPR

[9] = Drug metabolism in cynomolgus monkey liver microsomes assessed as formation of 3-(4-((6-methoxy-1-methyl-1H-benzo[d]imidazol-2-yl)methoxy)phenyl)-2-(methylsulfonyl)propanamide at 20 uM after 2 hrs by radio-HPLC/LC-MS/MS analysis in presence of NADPH-generating system/SAM; assay type: ADME, Macaca fascicularis
[10] = Drug metabolism in cynomolgus monkey liver microsomes assessed as formation of (2S,3S,4S,5R,6R)-6-((1-carboxy-2-(4-((6-methoxy-1-methyl-1H-benzo[d]imidazol-2-yl)methoxy)phenyl)ethylthio)carbonylamino)-3,4,5-trihydroxytetrahydro-2H-pyran-2-carboxylic acid at 20 uM after 4 hrs by radio-HPLC/LC-MS/MS analysis in presence of UDPGA and UDPGA/SAM; assay type: ADME, Macaca fascicularis
[11] = Drug metabolism in cynomolgus monkey liver microsomes assessed as formation of (2S,3S,4S,5R,6R)-3,4,5-trihydroxy-6-(5-(4-((6-methoxy-1-methyl-1H-benzo[d]imidazol-2-yl)methoxy)benzyl)-2,4-dioxothiazolidin-3-yl)tetrahydro-2H-pyran-2-carboxylic acid at 20 uM after 4 hrs by radio-HPLC/LC-MS/MS analysis in presence of UDPGA and UDPGA/SAM; assay type: ADME, Macaca fascicularis
[12] = Drug metabolism in rat hepatocytes assessed as formation of 5-hydroxy-5-(4-((6-methoxy-1-methyl-1H-benzo[d]imidazol-2-yl)methoxy)benzyl)thiazolidine-2,4-dione at 30 uM after 3 hrs by radio-HPLC/LC-MS/MS analysis in presence of NADPH-generating system and NADPH-generating system/SAM; assay type: ADME, cell-based, Hepatocyte

| Structure (SMILES) | Drug metabolism [1] | Drug metabolism [2] | Drug metabolism [3] | Drug metabolism [4] | Drug metabolism [5] | Drug metabolism [6] | Drug metabolism [7] | Drug metabolism [8] | Drug metabolism [9] | Drug metabolism [10] | Drug metabolism [11] | Drug metabolism [12] |
| --- | --- | --- | --- | --- | --- | --- | --- | --- | --- | --- | --- | --- |
| COc1ccc2nc(COc3ccc(CC(S)C(=O)O)cc3)n(C)c2c1 (configuration not stated) | metabolite_detected | metabolite_detected |  |  |  |  |  |  |  |  |  |  |
| COc1ccc2nc(COc3ccc(C[14CH]4SC(=O)NC4=O)cc3)n(C)c2c1.Cl (racemic) |  |  | metabolite_detected | metabolite_not_detected | metabolite_not_detected | metabolite_detected | metabolite_detected | metabolite_not_detected | metabolite_detected | metabolite_detected | metabolite_detected | metabolite_detected |
